Reference: ChEMBL document CHEMBL3856284, “Discovery, design and synthesis of 6H-anthra[1,9-cd]isoxazol-6-one scaffold as G9a inhibitor through a combination of shape-based virtual screening and structure-based molecular modification” (Bioorg Med Chem, 2016)
Active and inactive are the calls of the source. The calls are words filed in the database; no cut-off is given here.

Assays:
[1] = Antiproliferative activity against human MCF7 cells assessed as inhibition of cell viability after 72 hrs by MTT assay; format: functional, cell-based; conditions: MCF7, 72 h
[2] = tested on: Mus musculus; assay: Clearance in mouse at 10 mg/kg, po after 5 mins to 24 hrs by LC-MS/MS analysis; conditions: in vivo
[3] = tested on: Mus musculus; assay: Volume of distribution in mouse at 10 mg/kg, iv after 2 mins to 24 hrs by LC-MS/MS analysis; conditions: in vivo
[4] = tested on: Mus musculus; assay: Half life in mouse at 10 mg/kg, po after 5 mins to 24 hrs by LC-MS/MS analysis; conditions: in vivo
[5] = tested on: MCF7; assay: Induction of apoptosis in human MCF7 cells assessed as early apoptotic cells at 8 uM after 48 hrs by annexin V staining-based flow cytometric analysis (reference value: 0.5%); format: functional
[6] = Antiproliferative activity against human HCT116 cells assessed as inhibition of cell viability after 72 hrs by MTT assay; format: functional, cell-based; conditions: HCT-116, 72 h
[7] = tested on: MCF7; assay: Induction of apoptosis in human MCF7 cells assessed as appearance of apoptotic bodies after 24 hrs by Hoechst 33258 staining-based fluorescence microscopy; format: functional, cell-based
[8] = tested on: MCF7; assay: Induction of necrosis in human MCF7 cells at 8 uM after 24 hrs by inverted light microscopic method; format: functional, cell-based
How it was run: (§1)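 MCF-7 cells were incubated 24 h with 2, 4 or 8 µM compound, with an untreated group as control. Cell morphology (distortion, blebbing, shrinkage, rounding, necrosis) was examined under an inverted light microscope at ×200.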

[9] = tested on: Mus musculus; assay: AUC in mouse at 10 mg/kg, po after 5 mins to 24 hrs by LC-MS/MS analysis; conditions: in vivo
[10] = tested on: MCF7; assay: Induction of apoptosis in human MCF7 cells assessed as necrotic cells at 2 uM after 48 hrs by annexin V staining-based flow cytometric analysis (reference value: 5.65%); format: functional
[11] = biological target: T1, Histone-lysine N-methyltransferase EHMT2 (Homo sapiens) (UniProt Q96KQ7); assay: Inhibition of G9a in human MCF7 cells assessed as decrease in dimethylation level of H3K9 at […] after 48 hrs by Western blot method; format: cell-based
T1 sequence (whole entry): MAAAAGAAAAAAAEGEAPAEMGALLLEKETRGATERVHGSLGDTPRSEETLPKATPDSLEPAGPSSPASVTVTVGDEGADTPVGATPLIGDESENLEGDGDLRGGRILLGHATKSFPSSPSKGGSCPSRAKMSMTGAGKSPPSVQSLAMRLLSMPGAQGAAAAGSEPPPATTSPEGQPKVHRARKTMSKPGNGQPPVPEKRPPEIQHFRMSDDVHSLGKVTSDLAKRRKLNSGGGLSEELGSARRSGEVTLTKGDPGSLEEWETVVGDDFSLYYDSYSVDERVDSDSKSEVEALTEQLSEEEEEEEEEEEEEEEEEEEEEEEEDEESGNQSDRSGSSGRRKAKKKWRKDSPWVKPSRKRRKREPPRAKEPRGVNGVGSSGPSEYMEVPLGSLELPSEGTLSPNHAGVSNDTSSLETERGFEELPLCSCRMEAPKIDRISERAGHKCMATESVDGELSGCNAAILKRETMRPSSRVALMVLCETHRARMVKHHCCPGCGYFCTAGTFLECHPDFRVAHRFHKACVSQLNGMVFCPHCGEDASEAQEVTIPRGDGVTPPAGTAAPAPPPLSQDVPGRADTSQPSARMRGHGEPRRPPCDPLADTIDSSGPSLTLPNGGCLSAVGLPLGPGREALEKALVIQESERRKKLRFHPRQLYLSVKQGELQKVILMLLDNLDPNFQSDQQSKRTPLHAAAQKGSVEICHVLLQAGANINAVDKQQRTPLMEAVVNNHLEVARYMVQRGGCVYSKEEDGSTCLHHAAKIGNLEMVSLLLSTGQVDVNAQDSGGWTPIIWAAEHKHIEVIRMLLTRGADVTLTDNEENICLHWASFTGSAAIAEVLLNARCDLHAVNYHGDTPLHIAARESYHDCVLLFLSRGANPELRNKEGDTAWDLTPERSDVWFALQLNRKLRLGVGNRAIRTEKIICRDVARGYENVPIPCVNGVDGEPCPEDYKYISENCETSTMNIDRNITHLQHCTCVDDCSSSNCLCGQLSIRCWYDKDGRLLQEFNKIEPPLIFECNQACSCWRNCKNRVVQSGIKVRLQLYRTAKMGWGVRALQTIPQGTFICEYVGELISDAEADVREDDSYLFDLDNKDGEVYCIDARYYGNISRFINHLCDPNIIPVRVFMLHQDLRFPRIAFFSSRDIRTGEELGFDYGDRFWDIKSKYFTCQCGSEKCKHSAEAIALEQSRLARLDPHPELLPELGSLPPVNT

[12] = tested on: Mus musculus; assay: Tmax in mouse at 10 mg/kg, iv after 2 mins to 24 hrs by LC-MS/MS analysis; conditions: in vivo
[13] = biological target: T1, Histone-lysine N-methyltransferase EHMT2 (Homo sapiens); assay: Inhibition of G9a in human MCF7 cells assessed as decrease in trimethylation level of H3K9 after 48 hrs by Western blot method; format: cell-based
[14] = Antiproliferative activity against human HepG2 cells assessed as inhibition of cell viability after 72 hrs by MTT assay; format: functional, cell-based; conditions: HepG2, 72 h
[15] = tested on: Mus musculus; assay: Cmax in mouse at 10 mg/kg, iv after 2 mins to 24 hrs by LC-MS/MS analysis; conditions: in vivo
[16] = tested on: MCF7; assay: Induction of phenotypic changes in human MCF7 cells assessed as shrinkage at 4 uM after 24 hrs by inverted light microscopic method; format: functional, cell-based; how it was run: as §1

CL/F [2]: 253 mL/min/kg
Vd [3]: 80.2 L/kg
half-life [4]: 4 h
AUC [9]: 724 ng·h/mL
inhibition [11]: Active
Tmax [12]: 7.2 min
inhibition [13]: Dose-dependent effect
Cmax [15]: 188 ng/mL
SMILES: O=C1c2ccccc2-c2onc3c(N4CCCCC4)cc(NCCN4CCCC4)c1c23
IC50 [1]: 4.52 µM
Activity [5]: 2.75%
IC50 [6]: 3.18 µM
Activity [7]: Dose-dependent effect
Activity [8]: Active
Activity [10]: 3.2%
IC50 [14]: 7.93 µM
Activity [16]: Active
